Laboratory results from ChEMBL document CHEMBL1135587, “Discovery and structure-activity relationship of N-(ureidoalkyl)-benzyl-piperidines as potent small molecule CC chemokine receptor-3 (CCR3) antagonists” (J Med Chem, 2002).

Experiments:
[1] = target: T1, C-C chemokine receptor type 3 (Homo sapiens) (UniProt P51677); test: Evaluated for its % inhibitory activity against human Chemokine receptor type 3 expressed in chinese hamster ovary cells; assay type: cell-based; conditions: CHO; concentration not given here
T1 sequence (whole entry): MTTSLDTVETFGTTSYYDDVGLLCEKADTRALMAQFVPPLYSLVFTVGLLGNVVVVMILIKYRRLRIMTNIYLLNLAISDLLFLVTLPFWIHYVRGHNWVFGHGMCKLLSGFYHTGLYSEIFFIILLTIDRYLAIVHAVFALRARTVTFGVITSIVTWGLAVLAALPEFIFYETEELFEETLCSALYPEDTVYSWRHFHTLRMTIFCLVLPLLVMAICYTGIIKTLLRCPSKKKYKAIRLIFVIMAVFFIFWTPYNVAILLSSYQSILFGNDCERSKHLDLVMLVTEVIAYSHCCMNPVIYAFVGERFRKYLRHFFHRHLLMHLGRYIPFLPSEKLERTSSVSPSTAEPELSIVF
How it was run: (§1)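 CHO cells transfected with human CCR3, 5×10^5 per well, incubated 30 min at room temperature with 150 pM (final) 125I-labeled human eotaxin and compound. Binding buffer: RPMI 1640 with 0.5% BSA, 20 mM HEPES, 5 mM MgCl2. Filtration on protamine-treated filter plates, washed with binding buffer plus 0.5 M NaCl, filter counted. Nonspecific binding defined with 100 nM eotaxin. Percent inhibition taken against compound-free total binding. IC50 values are the mean of usually three determinations.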

[2] = target: T1, C-C chemokine receptor type 3 (Homo sapiens); test: Evaluated for % inhibitory activity against human Chemokine receptor type 3 expressed in chinese hamster ovary cells; assay type: cell-based; conditions: CHO; concentration not given here; how it was run: as §1
[3] = target: T1, C-C chemokine receptor type 3 (Homo sapiens); test: Evaluated for its inhibitory activity against human Chemokine receptor type 3 expressed in chinese hamster ovary cells at 5 uM; assay type: cell-based; conditions: CHO; how it was run: as §1
[4] = target: T2, C-C chemokine receptor type 3 (Homo sapiens, UniProt P51677); test: Inhibitory activity against recombinant human Chemokine receptor type 3 (CCR3) expressed in chinese hamster ovary cells; assay type: cell-based, CHO; how it was run: as §1
T2 sequence (P51677 whole entry): T1 sequence (whole entry)

[5] = The compound was evaluated for its intracellular calcium mobilization; assay type: functional, cell-based; conditions: Homo sapiens
How it was run: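 Freshly isolated human eosinophils loaded with 5 μM fluo-3 for 60 min at 37 °C, washed, then plated at 2×10^5/well in phenol red-free binding buffer. Compound or buffer added for 5 min, then eotaxin to 10 nM final, read on FLIPR. Base-to-peak fluorescence shift measured in duplicate; inhibition at graded concentrations expressed as percent of the compound-free eotaxin control to give IC50.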

[6] = The compound was evaluated for its eotaxin-induced chemotaxis; assay type: functional, Homo sapiens
How it was run: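 Freshly isolated human eosinophils at 1×10^6 cells/mL in RPMI 1640/0.1% BSA; cells and 20 nM human eotaxin each mixed 1:1 with compound-containing medium. Eotaxin/compound in the lower well, cells/compound above, across a 5 μm PVP-free polycarbonate filter, 45 min at 37 °C. Filter wiped, dried and Wright Giemsa-stained; migrated cells counted by microscopy.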

[7] = target: T1, C-C chemokine receptor type 3 (Homo sapiens); test: Evaluated for its inhibitory activity against Chemokine receptor type 3 at 5 uM; how it was run: as §1
[8] = target: T2, C-C chemokine receptor type 3; test: Evaluated for its inhibitory activity against human Chemokine receptor type 3 expressed in chinese hamster ovary cells; assay type: cell-based, CHO
How it was run: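 Competition binding on CHO cells transfected with human CCR3, 5×10^5 cells per well, against 125I-human eotaxin at 150 pM final. Binding buffer: RPMI 1640 with 0.5% BSA, 20 mM HEPES, 5 mM MgCl2. Incubated 30 min at room temperature, then filtered on protamine-treated plates and washed with buffer plus 0.5 M NaCl before counting. Background binding defined with 100 nM eotaxin. Percent inhibition taken against the compound-free total. Values usually mean of three determinations.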

[9] = target: T3, C-C chemokine receptor type 1 (Homo sapiens, UniProt P32246); test: Inhibitory activity against human Chemokine receptor type 1 expressed in chinese hamster ovary cells; assay type: cell-based, CHO
T3 sequence (P32246 whole entry): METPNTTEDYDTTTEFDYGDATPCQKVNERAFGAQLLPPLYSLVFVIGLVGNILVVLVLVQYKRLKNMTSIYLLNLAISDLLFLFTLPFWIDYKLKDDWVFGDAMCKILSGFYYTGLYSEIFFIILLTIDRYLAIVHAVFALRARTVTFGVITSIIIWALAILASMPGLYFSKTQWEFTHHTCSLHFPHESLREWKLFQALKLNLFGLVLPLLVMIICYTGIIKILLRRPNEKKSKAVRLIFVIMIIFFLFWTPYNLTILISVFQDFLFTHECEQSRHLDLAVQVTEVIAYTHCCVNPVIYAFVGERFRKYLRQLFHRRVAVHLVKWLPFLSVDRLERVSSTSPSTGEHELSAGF

[10] = target: T1, C-C chemokine receptor type 3 (Homo sapiens); test: Evaluated for its inhibitory activity against human Chemokine receptor type 3 expressed in chinese hamster ovary cells at 10 uM; assay type: cell-based; conditions: CHO; how it was run: as §1
[11] = target: T1, C-C chemokine receptor type 3 (Homo sapiens); test: Evaluated for its % inhibitory activity against Chemokine receptor type 3 at 5 uM; how it was run: as §1

Row | SMILES | IC50 [4] [nM] | IC50 [9] [nM] | further results
1 | COC(=O)c1ccc(CN2CCC(Cc3ccccc3)CC2)c(NC(=O)Nc2cccc(C#N)c2)c1 |  |  | inhibition [1]: 72%
2 | COc1ccc(NC(=O)Nc2ccc(CN3CCC(Cc4ccccc4)CC3)cc2)cc1 |  |  | inhibition [2]: 48%
3 | O=C(Nc1cc(F)ccc1F)Nc1ccccc1CN1CCC(O)(c2ccc(Cl)cc2)CC1 |  |  | inhibition [3]: 21%
4 | O=C(Nc1ccccc1)Nc1ccccc1/C(CN1CCC(Cc2ccccc2)CC1)=N\O |  |  | inhibition [7]: 59%
5 | OC1(c2ccc(Cl)cc2)CCN(Cc2ccccc2)CC1 |  |  | IC50 [8]: 18.7 µM
6 | CC(C)(C)NC(=O)NCC(CCCN1CCC(O)(c2ccc(Cl)cc2)CC1)(c1ccccc1)c1ccccc1 | 3000 | 71 | 
7 | O=C(NCC1CCCCC1)NCC(CCCN1CCC(O)(c2ccc(Cl)cc2)CC1)(c1ccccc1)c1ccccc1 | 2400 | 125 | 
8 | O=C(Nc1cc(F)ccc1F)Nc1ccccc1N1CCC(Cc2ccccc2)CC1 |  |  | inhibition [3]: 9%
9 | O=C(NCC(CCCN1CCC(O)(c2ccc(Cl)cc2)CC1)(c1ccccc1)c1ccccc1)NC1CCN(Cc2ccccc2)CC1 | 1620 | 310 | 
10 | O=C(NCCCO)NCC(CCCN1CCC(O)(c2ccc(Cl)cc2)CC1)(c1ccccc1)c1ccccc1 | 2350 | 31 | 
11 | CNC(=O)NCC(CCCN1CCC(O)(c2ccc(Cl)cc2)CC1)(c1ccccc1)c1ccccc1 | 8300 | < 780 | 
12 | O=C(NCC(CCCN1CCC(O)(c2ccc(Cl)cc2)CC1)(c1ccccc1)c1ccccc1)Nc1ccncc1 | 3500 | 167 | 
13 | N#Cc1cccc(NC(=O)Nc2ccc(CN3CCC(Cc4ccccc4)CC3)cc2)c1 |  |  | inhibition [3]: 47%
14 | OC1(c2ccc(Cl)cc2)CCN(CCc2ccccc2)CC1 |  |  | inhibition [10]: 19%
15 | O=C(Nc1ccc(F)cc1F)Nc1ccccc1C(=O)CN1CCC(Cc2ccccc2)CC1 |  |  | inhibition [11]: 35%
16 | O=C(NCCN1CCCCC1)NCC(CCCN1CCC(O)(c2ccc(Cl)cc2)CC1)(c1ccccc1)c1ccccc1 | 2200 | 360 | 
17 | O=C(NCCN1CCCCC1)Nc1ccccc1CN1CCC(Cc2ccccc2)CC1 | 7600 | > 50000 | 
18 | O=C(NCc1ccccc1)Nc1ccccc1CN1CCC(Cc2ccccc2)CC1 | 3400 | > 10000 | 
19 | O=C(Nc1ccccc1)Nc1cccc(C(O)CN2CCC(Cc3ccccc3)CC2)c1 (centres undefined) |  |  | inhibition [3]: 71%
20 | COC(=O)N1CCC(NC(=O)NCC(CCCN2CCC(O)(c3ccc(Cl)cc3)CC2)(c2ccccc2)c2ccccc2)CC1 | 5300 | 500 | 
21 | O=C(Nc1cc(F)ccc1F)Nc1ccccc1CN1CCN(Cc2ccccc2)CC1 |  |  | inhibition [3]: 28%
22 | O=C(Nc1ccc2[nH]ncc2c1)Nc1ccccc1CN1CCC(Cc2ccccc2)CC1 | 450 | > 10000 | 
23 | N#CC(CCCN1CCC(O)(c2ccc(Cl)cc2)CC1)(c1ccccc1)c1ccccc1 [BERLEX COMPOUND] | 9000 | 630 | 
24 | c1ccc(CCN2CCC(Cc3ccccc3)CC2)cc1 | 7100 | > 50000 | 
25 | CC(C)NC(=O)NCC(CCCN1CCC(O)(c2ccc(Cl)cc2)CC1)(c1ccccc1)c1ccccc1 | 6100 | < 780 | 
26 | N#CC(CCCN1CCC(Cc2ccccc2)CC1)(c1ccccc1)c1ccccc1 | 4600 | > 50000 | 
27 | N#Cc1cccc(NC(=O)Nc2ccccc2C(O)CN2CCC(Cc3ccccc3)CC2)c1 (centres undefined) | 49 | > 10000 | 
28 | O=C(NCCCO)Nc1ccccc1CN1CCC(Cc2ccccc2)CC1 | 2600 | > 10000 | 
29 | NCC(CCCN1CCC(O)(c2ccc(Cl)cc2)CC1)(c1ccccc1)c1ccccc1 | 12000 | 760 | 

Further lines, with some results ahead:

Row | IC50 [4] [nM] | IC50 [9] [nM] | SMILES | further results
30 | 2 |  | CC(=O)c1cccc(NC(=O)Nc2cccc(C(N)=O)c2CN2CCC(Cc3ccc(F)cc3)CC2)c1 | IC50 [5]: 5.9 nM; IC50 [6]: 46 nM
31 | 3 |  | CC(=O)c1cccc(NC(=O)Nc2ccc(C(N)=O)cc2CN2CCC(Cc3ccc(F)cc3)CC2)c1 | IC50 [5]: 9.5 nM
32 | 1 |  | CNC(=O)c1cccc(NC(=O)Nc2cccc(C(C)=O)c2)c1CN1CCC(Cc2ccc(F)cc2)CC1 | IC50 [5]: 1.4 nM; IC50 [6]: 30 nM
33 | 900 | > 10000 | O=C(Nc1ccccc1)Nc1ccccc1CN1CCC(Cc2ccccc2)CC1 | 
34 | 2 |  | CNC(=O)c1cccc(NC(=O)Nc2ccccc2)c1CN1CCC(Cc2ccc(F)cc2)CC1 | IC50 [5]: 4.3 nM
35 | 600 | > 10000 | COc1cccc(NC(=O)Nc2ccccc2CN2CCC(Cc3ccccc3)CC2)c1 | 
36 | 8 |  | CNC(=O)c1ccc(NC(=O)Nc2cccc(C(C)=O)c2)c(CN2CCC(Cc3ccc(F)cc3)CC2)c1 | IC50 [5]: 11.8 nM
37 | 1 |  | CNC(=O)c1cccc(NC(=O)Nc2cccc(C#N)c2)c1CN1CCC(Cc2ccc(F)cc2)CC1 | IC50 [5]: 5.3 nM
38 | 750 | > 10000 | N#Cc1cccc(NC(=O)Nc2ccccc2CN2CCC(Cc3ccccc3)CC2)c1 | 
39 | 2.6 |  | CC(=O)c1cccc(NC(=O)Nc2ccccc2CCN2CCC(Cc3ccc(F)cc3)CC2)c1 | IC50 [6]: 71 nM
40 | 8 |  | COC(=O)c1cccc(NC(=O)Nc2cccc(C(C)=O)c2)c1CN1CCC(Cc2ccc(F)cc2)CC1 | IC50 [5]: 8.2 nM; IC50 [6]: 76 nM
41 | 2 |  | CNC(=O)c1cccc(NC(=O)Nc2cccc(OC)c2)c1CN1CCC(Cc2ccc(F)cc2)CC1 | IC50 [5]: 4.2 nM
